Consider two compounds from ChEMBL document CHEMBL5712077, “Secreted heat shock protein 90 promotes prostate cancer stem cell heterogeneity” (Oncotarget, 2017).

Activity calls are given as the source filed them. The rule behind the calls is not given here.

Conditions in all cases: time 3.0 day
Test [1] has as its system DU-145. Put plainly: Inhibition of extracellular Hsp90 in human DU-145 cells expressing Hsp90 assessed as reduction in side population ast 1 uM after 3 days by Hoechst staining based flow cytometry. Type of test: cell-based. Put shortly: (§1)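 Side population by flow cytometry after 3 days of inhibitor treatment. Cells at 1 x 10^6/mL in culture medium were stained with Hoechst 33342 at 5 ug/mL for 2 h at 37C, protected from light. Propidium iodide excluded dead cells. UV laser; Hoechst red 620 nm against blue 448 nm. Gate set on 50 uM verapamil controls. At least three repeats, Student's t-test.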
(In general: In flow cytometry, cells or beads pass a laser one at a time.)

Test [2] relates to ARCaPE. Put plainly: Inhibition of extracellular Hsp90 in human ARCaPE cells expressing Hsp90 assessed as decrease in spheroid growth at 1 uM for 3 days and cells were treated under continuous condition by microscopic analysis. It is filed as cell-based. In short, it runs like this: (§2)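 Spheroid passaging with inhibitor exposure. Pre-treatment: inhibitor given for 3 days before suspension. Post-treatment: inhibitor given at initial suspension. Continuous: 3-day pre-treatment, then kept on inhibitor in spheroid culture. Cells seeded at 2000 per well in low-attachment plates in DMEM/F12 with N2 and B27. Spheres of at least 5 cells counted at day 10-14 for each passage. Compared with untreated cells by Student's t-test.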

In test [3] the test system is DU-145. Put plainly: Inhibition of extracellular Hsp90 in human DU145 cells expressing Hsp90 assessed as decrease in spheroid growth at 1 uM for 3 days and cells were treated pre-spheroid suspension by microscopic analysis. It is filed as cell-based. Put shortly: as §2
Test [4] has as its system ARCaPE. Put plainly: Inhibition of extracellular Hsp90 in human ARCaPE cells expressing Hsp90 assessed as decrease in spheroid growth at 1 uM for 3 days and cells were treated pre-spheroid suspension by microscopic analysis. It is filed as cell-based. Put shortly: as §2
The subject of test [5] is DU-145. Put plainly: Inhibition of extracellular Hsp90 in human DU145 cells expressing Hsp90 assessed as decrease in spheroid growth at 1 uM for 3 days and cells were treated under continuous condition by microscopic analysis. It is filed as cell-based. Put shortly: as §2
The test system of test [6] is M12. Put plainly: Inhibition of extracellular Hsp90 in human M12 cells expressing Hsp90 assessed as reduction in side population ast 1 uM after 3 days by Hoechst staining based flow cytometry.
Test [7] concerns ARCaPE. Put plainly: Inhibition of extracellular Hsp90 in human ARCaPE cells expressing Hsp90 assessed as increase in spheroid growth at 1 uM for 3 days and cells were treated post spheroid suspension by microscopic analysis. Type of test: cell-based. Put shortly:
as §2

The target in test [8] is Histone-lysine N-methyltransferase EZH2 (Homo sapiens) (UniProt Q15910). Put plainly: Inhibition of EZH2 in human DU-145 cells expressing Hsp90 assessed as decrease in spheroid growth at 500 nM for 3 days and cells were treated pre-spheroid suspension by microscopic analysis. Type of test: cell-based. Put shortly: as §2
Sequence of Histone-lysine N-methyltransferase EZH2 (Homo sapiens) (Q15910 whole entry, looked up): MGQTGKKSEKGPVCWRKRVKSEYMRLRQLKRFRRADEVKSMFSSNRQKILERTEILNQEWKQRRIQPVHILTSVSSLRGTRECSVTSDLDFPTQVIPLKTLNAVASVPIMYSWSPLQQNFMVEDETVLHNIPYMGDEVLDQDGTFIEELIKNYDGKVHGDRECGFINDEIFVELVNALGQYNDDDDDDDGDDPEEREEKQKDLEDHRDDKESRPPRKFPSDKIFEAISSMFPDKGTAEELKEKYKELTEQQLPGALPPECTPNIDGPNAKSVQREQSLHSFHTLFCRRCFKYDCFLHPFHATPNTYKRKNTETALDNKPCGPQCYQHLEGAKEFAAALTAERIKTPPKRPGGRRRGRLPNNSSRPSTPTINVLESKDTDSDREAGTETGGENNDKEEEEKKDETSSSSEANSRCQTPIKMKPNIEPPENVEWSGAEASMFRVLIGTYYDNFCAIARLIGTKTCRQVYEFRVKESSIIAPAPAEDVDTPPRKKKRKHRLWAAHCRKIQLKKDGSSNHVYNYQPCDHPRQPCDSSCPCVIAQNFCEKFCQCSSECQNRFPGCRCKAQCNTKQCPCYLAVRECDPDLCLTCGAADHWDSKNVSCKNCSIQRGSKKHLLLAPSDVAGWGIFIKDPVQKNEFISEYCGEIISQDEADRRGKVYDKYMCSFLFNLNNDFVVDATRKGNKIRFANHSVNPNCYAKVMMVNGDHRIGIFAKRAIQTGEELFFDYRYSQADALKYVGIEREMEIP
Test [9] has the same target. Put plainly: Inhibition of EZH2 in human ARCaPE cells expressing Hsp90 assessed as decrease in spheroid growth at 500 nM for 3 days and cells were treated under continuous condition by microscopic analysis. Type of test: cell-based. Put shortly:
as §2

For test [10] the target is unchanged. Put plainly: Inhibition of EZH2 in human DU-145 cells expressing Hsp90 assessed as decrease in spheroid growth at 500 nM for 3 days and cells were treated under continuous condition by microscopic analysis. It is filed as cell-based. Put shortly:
as §2

The target is the same in test [11]. Put plainly: Inhibition of EZH2 in human ARCaPE cells expressing Hsp90 assessed as decrease in spheroid growth at 500 nM for 3 days and cells were treated pre-spheroid suspension by microscopic analysis. It is filed as cell-based. Put shortly:
as §2

The target is the same in test [12]. Put plainly: Inhibition of EZH2 in human ARCaPE cells expressing Hsp90 assessed as decrease in spheroid growth at 500 nM for 3 days and cells were treated post-spheroid suspension by microscopic analysis. It is filed as cell-based. In short, it runs like this:
as §2

Test [13] has the same target. Put plainly: Inhibition of EZH2 in human ARCaPE cells expressing Hsp90 assessed as reduction in side population at 500 nM after 3 days by Hoechst staining based flow cytometry. It is filed as cell-based. Put shortly: as §1
Test [14] has the same target. Put plainly: Inhibition of EZH2 in human DU-145 cells expressing Hsp90 assessed as reduction in side population at 500 nM after 3 days by Hoechst staining based flow cytometry. It is filed as cell-based. In short, it runs like this:
as §1

Test [15] shares this target. Put plainly: Inhibition of EZH2 in human DU-145 cells expressing Hsp90 assessed as decrease in spheroid growth at 500 nM for 3 days and cells were treated post-spheroid suspension by microscopic analysis. It is filed as cell-based. Put shortly:
as §2

On to `COC1=C2C[C@@H](C)C[C@H](OC)[C@H](O)[C@@H](C)/C=C(\C)[C@H](OC(N)=O)[C@@H](OC)/C=C\C=C(/C)C(=O)NC(=CC1=O)C2=O`, for which the inhibition entry in test [1], in [2], in test [3], in test [4], in test [5] and in [6] was “Active” in each case. In addition, in test [7], the inhibition result is “inactive”.
Turning to `CCCc1cc(C)[nH]c(=O)c1CNC(=O)c1cc(-c2ccnc(N3CCN(C)CC3)c2)cc2c1cnn2C(C)C`, the inhibition result in [8], in [9], in test [10], in test [11], in test [12] and in test [13] was “Active” each time. Moreover, the inhibition entry in test [14] and in [15] was “Active” each time.
